Screens (PubChem)
MC4R ag barr = agonists of human melanocortin 4 receptor (MC4R) beta-arrestin | 0.98% of 360,000 active | activation, % at 8.9 µM | P32245 | U2OS MC4R beta-arrestin complementation, luminescence; percent of melanotan II response, DMSO zero;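 active means activation above a per-plate cutoff, the mean activation of sample wells on that plate plus 3 SD, cut at about 8% in these data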
Target sequence (P32245 whole entry, looked up): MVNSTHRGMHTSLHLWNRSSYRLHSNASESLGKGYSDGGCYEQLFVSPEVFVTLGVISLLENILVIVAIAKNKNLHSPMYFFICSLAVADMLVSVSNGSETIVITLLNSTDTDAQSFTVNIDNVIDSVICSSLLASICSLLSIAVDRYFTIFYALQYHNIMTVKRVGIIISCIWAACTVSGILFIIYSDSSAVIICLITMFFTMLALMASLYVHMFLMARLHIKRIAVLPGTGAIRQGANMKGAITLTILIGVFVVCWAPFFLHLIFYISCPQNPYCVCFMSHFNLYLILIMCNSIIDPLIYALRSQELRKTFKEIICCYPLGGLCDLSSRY
NTR1 ag = agonists of human neurotensin receptor NTR1; P30989; NTR1-U2OS beta-arrestin-GFP spot imaging, agonist mode; activation, % at 20 µM; 0.17% of 330,000 active;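 active means activation at or above 40% of the spot to cytoplasm intensity ratio, with at least 20 cells analyzed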
MC4R antagonist = human MC4R antagonism in cAMP assay; P32245; MC4R-expressing cells, MTII-stimulated cAMP, LANCE TR-FRET; inhibition, % at 6.5 µM; 0.48% of 360,000 active; AID 540295;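 active means inhibition above its plate's cutoff, the mean of tested wells on that plate plus 3 SD, cut at about 29% in these data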
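Material – human MC4R-expressing U2OS cells · Repeats – no replicates · Detection – TR-FRET with Eu-cAMP and labeled anti-cAMP, 671 nm · Times – compound 30 min, challenge 1 h, detection 1 h · Compound – single nominal compound dose of 6.5 µM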
AI-2 QS modul = Vibrio harveyi AI-2 quorum sensing modulation; 0.4% of 300,000 active; activity change, % at 7.5 µM; Vibrio harveyi JMH597 AI-2 luminescence/OD600 ratio, 9 h; hits give low values; strain lacks LuxN and CqsS sensors; 0 = neutral-control median; in the data active means activity change below about -75%, passing the limit was not always enough;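 further: luminescence divided by OD600 gain over 9 h not by final OD600 alone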
U2OS cAMP counter = U2OS forskolin cAMP inhibition counter-screen; parental U2OS, LANCE TR-FRET; 26% of 1,600 active; shares compounds with MC4R antagonist; inhibition, % at 6.5 µM;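 active means mean inhibition over triplicates above the low-control well mean plus 3 SD, set per campaign, cut at about 13% in these data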;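 further: signal is single emission at 671 nm which falls as cellular cAMP rises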
MC4R cAMP antag = human MC4R cAMP antagonism confirmation; shares compounds with MC4R antagonist; MC4R-expressing cells, MTII-stimulated cAMP, TR-FRET; inhibition, % at 6.5 µM; 27% of 1,600 active; in the data active means inhibition above about 29%
Numbers stand for hits. In the library only some 1.8% were active in any assay of this set; here they are far more common.

What do the screens show for `Cc1ccc2nc(SCC(=O)Nc3ccc(C(N)=O)cc3)[nH]c2c1`?
MC4R ag barr: inactive; NTR1 ag: inactive; MC4R antagonist: inactive; AI-2 QS modul: inactive

How did O=[N+]([O-])c1c(NCCCO)cc(Sc2ccc(Cl)cc2)c2nonc12 do in these assays?
MC4R ag barr: inactive; MC4R antagonist: inactive; AI-2 QS modul: inactive

What do the screens show for `CN1CCN(c2ccc(NC(=O)c3sc4ccccc4c3Cl)cc2)CC1`?
MC4R ag barr: inactive; NTR1 ag: inactive; MC4R antagonist: inactive; AI-2 QS modul: inactive

Results for O=C1C2CCCCN2C(=O)N1CCCCN1CCN(c2cccc(C(F)(F)F)c2)CC1 (stereo not given) ?
MC4R ag barr: inactive; MC4R antagonist: inactive

Results for COC(=O)[C@H](CC(C)C)NC(=O)N1CCC(C)CC1 ?
MC4R ag barr: inactive; NTR1 ag: inactive; MC4R antagonist: 33.0; AI-2 QS modul: inactive; U2OS cAMP counter: inactive; MC4R cAMP antag: inactive

What do the screens show for `Cc1cc2cc(C)c(NCCNC(=O)c3ccccc3)nc2cc1C`?
MC4R ag barr: inactive; NTR1 ag: inactive; MC4R antagonist: inactive; AI-2 QS modul: inactive

How did COc1ccc(-c2c3c([nH]c(=S)c2C#N)CCC3)cc1 do in these assays?
MC4R ag barr: inactive; MC4R antagonist: 88; U2OS cAMP counter: 20; MC4R cAMP antag: 35

Results for N/C(CC(=O)Nc1ccc(F)c(Cl)c1)=N\OC(=O)c1cccs1 ?
MC4R ag barr: inactive; NTR1 ag: inactive; MC4R antagonist: 36; AI-2 QS modul: inactive; U2OS cAMP counter: inactive; MC4R cAMP antag: inactive

Results for NC(=O)Cc1nc(-c2ccc(Br)cc2)cs1 ?
MC4R ag barr: inactive; NTR1 ag: inactive; MC4R antagonist: inactive; AI-2 QS modul: inactive

Results for CCN(CC)c1ccc(C(=C2C=CC(=[N+](CC)CC)C=C2)c2ccccc2)cc1 ?
MC4R ag barr: inactive; MC4R antagonist: 64; U2OS cAMP counter: 34; MC4R cAMP antag: 67

How did COC(=O)c1sc(-c2cccs2)cc1NC(=O)/C=C/C(=O)O do in these assays?
MC4R ag barr: inactive; NTR1 ag: inactive; MC4R antagonist: 32; AI-2 QS modul: inactive; U2OS cAMP counter: inactive; MC4R cAMP antag: inactive

Results for Cc1nc(SCC(=O)N2CCCCCC2)c2c(=O)n(C)c(=O)n(CC(C)C)c2n1 ?
MC4R ag barr: inactive; MC4R antagonist: 33; U2OS cAMP counter: inactive; MC4R cAMP antag: inactive

Results for CCOC(=O)Cc1csc(NC(=O)CCN2C(=O)c3cccc([N+](=O)[O-])c3C2=O)n1 ?
MC4R ag barr: inactive; NTR1 ag: inactive; MC4R antagonist: 44.1; AI-2 QS modul: inactive; U2OS cAMP counter: inactive; MC4R cAMP antag: inactive

How did CC(C)Nc1nc(Cl)nc(N(C#N)CN2C(=O)c3ccccc3S2(=O)=O)n1 do in these assays?
MC4R ag barr: inactive; NTR1 ag: inactive; MC4R antagonist: 46; AI-2 QS modul: inactive; U2OS cAMP counter: 14; MC4R cAMP antag: 37

What do the screens show for `O=C(c1cccc([N+](=O)[O-])c1)c1ccc2c(c1)OCCOCCOCCOCCO2`?
MC4R ag barr: inactive; NTR1 ag: inactive; MC4R antagonist: 35.3; AI-2 QS modul: inactive; U2OS cAMP counter: inactive; MC4R cAMP antag: inactive

What do the screens show for `COc1ccc(N2CCN(c3n[nH]c(N)n3)CC2)cc1`?
MC4R ag barr: inactive; NTR1 ag: inactive; MC4R antagonist: 35; AI-2 QS modul: inactive; U2OS cAMP counter: inactive; MC4R cAMP antag: inactive

Results for COC(=O)c1sc2ncccc2c1OCc1ccccc1Cl ?
MC4R ag barr: inactive; NTR1 ag: inactive; MC4R antagonist: inactive; AI-2 QS modul: inactive

Results for NS(=O)(=O)c1ccc(CNC(=O)CSc2nc3ccc(Cl)cc3[nH]2)cc1 ?
MC4R ag barr: inactive; NTR1 ag: inactive; MC4R antagonist: inactive; AI-2 QS modul: inactive

What do the screens show for `O=C(O)c1cnn(-c2nc(-c3ccc(Br)cc3)cs2)c1C(F)(F)F`?
MC4R ag barr: inactive; NTR1 ag: inactive; MC4R antagonist: 32; AI-2 QS modul: inactive; U2OS cAMP counter: inactive; MC4R cAMP antag: inactive

What do the screens show for `Cc1c(C(=O)OCC(=O)Nc2ccc(S(N)(=O)=O)cc2)oc2c1ccc1ccccc12`?
MC4R ag barr: inactive; NTR1 ag: inactive; MC4R antagonist: 35.2; AI-2 QS modul: inactive; U2OS cAMP counter: inactive; MC4R cAMP antag: inactive

Results for CC(=O)N1CCN(C(=O)CSc2cc(C)c(Br)cc2C)CC1 ?
MC4R ag barr: inactive; NTR1 ag: inactive; MC4R antagonist: inactive; AI-2 QS modul: inactive

What do the screens show for `COc1ccc(CC(=O)Oc2ccc(C(C)(C)C)cc2)cc1S(=O)(=O)N1CCOCC1`?
MC4R ag barr: inactive; NTR1 ag: inactive; MC4R antagonist: 31.9; AI-2 QS modul: inactive; U2OS cAMP counter: inactive; MC4R cAMP antag: inactive

What do the screens show for `CCOC(=O)c1c(NC(=O)C2c3ccccc3Oc3ccccc32)sc(C(N)=O)c1C`?
MC4R ag barr: inactive; NTR1 ag: inactive; MC4R antagonist: 31.8; AI-2 QS modul: inactive; U2OS cAMP counter: inactive; MC4R cAMP antag: inactive

What do the screens show for `CC(C)(CNC(=O)c1ccc([N+](=O)[O-])c(Cl)c1)CNC(=O)c1ccc([N+](=O)[O-])c(Cl)c1`?
MC4R ag barr: inactive; NTR1 ag: inactive; MC4R antagonist: 31; AI-2 QS modul: inactive; U2OS cAMP counter: inactive; MC4R cAMP antag: 44

Results for CC(C)C(=O)N1CCC2(CC1)Oc1ccc(Cl)cc1C(=O)C21CC(c2ccccc2)=NO1 (stereo not given) ?
MC4R ag barr: inactive; NTR1 ag: inactive; MC4R antagonist: 29; AI-2 QS modul: inactive; U2OS cAMP counter: inactive; MC4R cAMP antag: inactive

How did CCOCc1nc(N)nc(N)c1-c1cccc(Cl)c1 do in these assays?
MC4R ag barr: inactive; MC4R antagonist: 31; U2OS cAMP counter: inactive; MC4R cAMP antag: inactive

Results for COC(=O)C1CCCCN1C(=O)c1cc(COc2cccc3cccnc23)on1 (stereo not given) ?
MC4R ag barr: inactive; NTR1 ag: inactive; MC4R antagonist: inactive; AI-2 QS modul: inactive

How did COc1ccccc1C(=O)COC(=O)c1ccc(-n2cnnn2)cc1 do in these assays?
MC4R ag barr: inactive; NTR1 ag: inactive; MC4R antagonist: inactive; AI-2 QS modul: inactive

Results for O=C(COC(=O)CCSc1ccc(F)cc1)NCc1ccc(F)cc1 ?
MC4R ag barr: inactive; NTR1 ag: inactive; MC4R antagonist: inactive

Results for Cc1ccc(C)n1-c1ccc(-c2nnc3n2CCCCC3)s1 ?
MC4R ag barr: inactive; NTR1 ag: inactive; MC4R antagonist: 38.9; AI-2 QS modul: inactive; U2OS cAMP counter: 17.2; MC4R cAMP antag: 33.3

How did O=C(OC(C(=O)Nc1ccc(Cl)cc1C(F)(F)F)c1ccccc1)c1c(Cl)cccc1Cl (stereo not given) do in these assays?
MC4R ag barr: inactive; NTR1 ag: inactive; MC4R antagonist: inactive; AI-2 QS modul: inactive
